PPC-1+TRAIL kill: compounds killing PPC-1 cancer cells with TRAIL present (potentiator screen, no TRAIL-free arm); PPC-1 cells + TRAIL, ATPLite viability luminescence; cell killing (% activity), % at 4 µM or 5 µM; hit rate 0.41% among 220,000; AID 1443;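 active = cell killing above 50% in the first pass at 4 µM, then a duplicate retest at 5 µM averaging 50% or more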;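 note: plate controls were cells with TRAIL plus DMSO for no effect and medium-only wells lacking cells for full effect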
FLuc act counter: affects firefly luciferase, flagging false hits in luciferase stimulation screens | P08659 | ATPlite luciferase biochemical, luminescence, 10 min; 0 = ATP-free wells, 1 = DMSO control | activation factor at 10 µM | 200,000 tested, under 10 active | AID 1027;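 active = luciferase activation factor, scaled between plate controls, of at least 2 with compound at 10 µM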
Target sequence (P08659 whole entry, looked up): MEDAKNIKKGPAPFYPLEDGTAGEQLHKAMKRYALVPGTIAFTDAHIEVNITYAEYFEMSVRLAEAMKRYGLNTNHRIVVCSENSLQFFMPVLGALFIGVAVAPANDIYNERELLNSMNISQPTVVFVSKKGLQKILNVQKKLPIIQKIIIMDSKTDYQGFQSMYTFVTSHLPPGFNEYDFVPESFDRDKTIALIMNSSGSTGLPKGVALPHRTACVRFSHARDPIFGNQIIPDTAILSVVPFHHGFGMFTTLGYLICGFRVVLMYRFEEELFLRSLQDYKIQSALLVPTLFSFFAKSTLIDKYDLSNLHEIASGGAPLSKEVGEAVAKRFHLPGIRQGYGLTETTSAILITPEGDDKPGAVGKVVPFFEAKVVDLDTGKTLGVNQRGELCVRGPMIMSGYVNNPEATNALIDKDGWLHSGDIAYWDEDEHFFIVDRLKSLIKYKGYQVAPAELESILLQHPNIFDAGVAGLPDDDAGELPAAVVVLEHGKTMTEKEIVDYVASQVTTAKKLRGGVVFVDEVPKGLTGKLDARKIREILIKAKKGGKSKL
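assay system = Luciferase/luciferin detection reagent, cell-free biochemical luciferase assay | also added = ATP substrate | times = 10 min post-reagent at room temperature | measured by = luminescence from luciferase reaction | measure = luciferase activation, seen as luminescence increase over controls | benchmarks = low control with PBS replacing ATP, high control enzyme plus ATP without compound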
C8 TRAIL sens: sensitizes caspase-8 expressing cells to TRAIL. NB7+C8 cells + TRAIL, ATPlite viability luminescence. inhibition (viability loss, TRAIL sensitization), % at 10 µM. hit rate 1% among 360,000;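 active = compounds causing at least 50% loss of cell viability in the single-dose screen, relative to plate controls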
FLuc inh counter: inhibits firefly luciferase, flagging false hits in luciferase inhibition screens | P08659 | ATPLite firefly luciferase biochemical luminescence, 10 min | inhibition, % at 10 µM | hit rate 1.5% among 200,000 | AID 1006;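 active = inhibition above about 50% when tested at 10 µM, limit read from the data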
Numbers without * were called inactive; / = no result given. Rows were chosen to be rich in hits. Some 1.6% of all compounds tested hit in one or more screens of this group.

SMILES	PPC-1+TRAIL kill	FLuc act counter	C8 TRAIL sens	FLuc inh counter
O=C(Nc1ccc([N+](=O)[O-])cc1)Nc1nc(-c2ccc(Cl)s2)cs1	67.4*	1.1	39.6	-5.0
CC(OC(=O)Cc1cccc(C(F)(F)F)c1)C(=O)Nc1ccc(Cl)cn1 (configuration not stated)	/	/	2.3	/
CC1(C)Cc2c(sc(NC(=O)c3ccc(Br)o3)c2C#N)CO1	49.6	0.4	37.2	63.7*
COc1ncccc1-c1cc2nc(NCCCN(C)C)n(C)c(=O)c2s1	/	/	5.8	/
CN(C)c1ccc(/C=C/c2ccc3c4ccccc4ccc3[n+]2-c2ccccc2)cc1	67.5*	0.3	63.2*	65.4*
COCCn1c(SCC(=O)N2CCCC2)nc2c(c1=O)SCC2	/	/	-5.1	/
O=C(COc1ccc2ccccc2c1Br)Nc1ncn[nH]1	-10.1	0.8	62.1*	21.2
COC(=O)c1ccc(-c2nc3cc(Cl)c(N)cc3s2)cc1	32.7	0.2	83.0*	84.8*
CC(C)(C)S(=O)N1Cc2cc(=O)n(Cc3ccccc3)c(CCO)c2[C@H]1CCO (some centres not stated)	/	/	-7.3	/
CC1OC2CC(=O)OC2C2=C1C(=O)c1c(O)cccc1C2=O (configuration not stated)	/	/	93.7*	/
Cc1ccccc1/C(N)=N/OC(=O)/C=C/c1ccccc1	10.5	0.4	93.7*	55.7*
CCN(CC(=O)Nc1ccccc1C(F)(F)F)C(=O)c1ccccc1OCc1ccc(F)cc1	/	/	-6.8	/
NC(=O)c1c(NC(=O)c2cccc(N3C(=O)CCC3=O)c2)sc2c1CCCCC2	/	/	83.3*	/
O=C1Nc2ccccc2N(C(=O)c2c(F)cccc2F)C1c1nc2ccccc2[nH]1 (configuration not stated)	/	/	77.2*	/
Cc1ccc2nc(-c3ccc(NC(=O)CCN4C(=O)c5ccccc5C4=O)cc3)sc2c1	32.0	0.3	82.5*	67.5*
CC(C)CC(N)c1csc(NC(=O)c2cc(C(C)(C)C)nn2Cc2ccccc2)n1 (configuration not stated)	/	/	84.4*	/
O=C1NCCNC1c1ccccc1 (configuration not stated)	/	/	4.2	/
CCOc1ccccc1N1CC(C(=O)Nc2cc(Cl)ccc2-n2cncn2)CC1=O (configuration not stated)	/	/	12.4	/
C[C@@H]1CN([C@H](C)CO)C(=O)CCCn2nncc2CO[C@H]1CN(C)Cc1ccc(C(F)(F)F)cc1	/	/	-2.6	/
O=C(O)c1cc(-c2ccc3ccccc3c2)nc2ccc(F)cc12	/	/	54.5*	/
CCOc1ccc(N=Cc2ccccc2O)cc1	/	/	3.6	/
CCCN(CCC)C(=O)C(CCC(=O)O)NC(=O)c1ccccc1 (configuration not stated)	-9.0	1	1.9	-4.9
CN=c1scc(-c2ccc(F)cc2)n1/N=C/c1ccc(O)c(O)c1	20.0	0.1	74.0*	89.6*
Cc1ccc(-n2nc3c(n2)/C(=N/O)CC/C3=N\O)cc1	10.9	0.3	36.7	66.9*
O=C(CCNC(=O)c1ccco1)NC(Cc1c[nH]c2ccccc12)C(=O)O (configuration not stated)	/	/	-10.1	/
SMILES	PPC-1+TRAIL kill	FLuc act counter	C8 TRAIL sens	FLuc inh counter
COc1ccccc1/C=C/C=N/n1c(-c2cc(-c3ccccc3)n[nH]2)n[nH]c1=S	9.9	/	58.2*	/
O=C(NCc1ccccc1)C1Cc2c(-c3ccc4c(c3)OCO4)ccnc2O1 (configuration not stated)	/	/	14.6	/
CCOc1ccccc1NC(=O)CCC(=O)Nc1nnc(C2CCCCC2)s1	/	/	-3.1	/
CCn1c(C)nc2cc(C(=O)N/N=C/c3ccccc3C)ccc21	7.7	0.5	23.7	53.3*
CC(C)CCN1CCC[C@]2(N[C@H](c3ccc(C(F)(F)F)cc3)[C@@H]3C(=O)N(Cc4ccccc4)C(=O)[C@@H]32)C1=O	/	/	3.1	/
CC1=C(C(=O)N(C)C)CC(CC(=O)NCc2cccc3ccccc23)C(=O)N1Cc1ccccc1 (configuration not stated)	/	/	-9.3	/
Cc1cccc(C(=O)Nc2ccn(C)n2)c1	/	/	14.2	/
COc1ccccc1OCCC(=O)Nc1cccc(S(=O)(=O)N2CCOCC2)c1	/	/	4.1	/
Clc1ccc(CSc2ccc(-c3ccccn3)nn2)cc1	10.0	1	14.7	0.4
CC(C)(C)C(=O)N1CCN(c2ccc3c(c2)C2CC3CCN2C(=O)OCc2ccccc2)CC1 (configuration not stated)	/	/	27.4	/
Cc1ccc(OCc2ccc(C(=O)NN)o2)c([N+](=O)[O-])c1	12.6	/	5.3	/
Cc1cc(O)c(C(=O)/C=C/c2ccc(Cl)cc2)c(=O)o1	/	/	69.5*	/
c1ccc(CSc2ccc(-c3ccco3)nn2)cc1	25.5	0.2	59.1*	82.6*
COc1c(C=O)c2c(c(OC)c1OC)-c1ccc(OC)c(=O)cc1C(NC(C)=O)CC2 (configuration not stated)	/	/	-7.1	/
Cc1ccc(CN=C2Nc3ccccc3CS2)cc1	34.3	0.2	49.1	81.0*
COc1ccccc1C(=O)Nc1nc(-c2ccc(S(=O)(=O)N3CCOCC3)cc2)cs1	38.8	1	75.5*	-1.8
Nc1c2c(nc3sc4c(c13)CCCCC4)CCCCC2	3.5	0.4	65.0*	61.9*
O=C(N/N=C/c1ccc(O)cc1)c1cccc(C(F)(F)F)c1	-4.2	1.1	5.9	-5.7
CCCCN1C(=O)/C(=C/C=C2\Oc3ccccc3N2CC)SC1=S	-5.7	1	-0.7	-0.5
CSc1cccc(NC(=O)/C=C/c2ccccc2)c1	24.6	0.6	25.9	42.2
COc1ccc(OC)c(N/C=C/C(=O)c2ccccc2)c1	/	/	91.0*	/
CCN1CCN(CCNC(=O)c2ccc3c(c2)N(Cc2ccc(F)cc2)C(=O)/C(=C/c2ccccc2)S3)CC1	27.1	1.1	56.6*	-5.3
Cc1ccc(S(=O)(=O)N2CCCCC2)cc1NC(=O)Cn1ncc(Cl)c(Cl)c1=O	/	/	96.5*	/
Cc1cc(C(=O)N/N=C2\CC(=O)c3ccccc32)c(C)n1-c1ccccc1	18.0	0.4	53.6*	60.1*
O=C(Nc1nncs1)c1cc2c(s1)CCC2	22.0	0.4	30.3	62.7*
SMILES	PPC-1+TRAIL kill	FLuc act counter	C8 TRAIL sens	FLuc inh counter
CCc1nc(N)nc(N)c1-c1ccc(N(C)Cc2ccccc2)c([N+](=O)[O-])c1	/	/	69.7*	/
CC(NC(=O)c1cc2cc(Br)ccc2oc1=N)c1ccccc1 (configuration not stated)	/	/	5.4	/
Cc1ccc(-c2nn(-c3ccccc3)cc2C=O)o1	17.2	0.4	20.7	62.2*
Cc1cccc(/C(N)=N/OC(=O)c2ccc(Br)o2)c1	-3.7	0.3	1.3	66.9*
N#Cc1ccc(CC(C(=O)O)N2Cc3ccccc3C2=O)cc1 (configuration not stated)	/	/	-2.5	/
O=C(Nc1ccccc1)Nc1ccc2ncoc2c1	27.2	0.8	-11.9	22.0
Cn1c(NCc2ccccc2)nc2cc(-c3ccccc3)sc2c1=O	/	/	3.3	/
CC1CCCCN1S(=O)(=O)c1ccc(C(=O)N2CCOCC2)cc1 (configuration not stated)	/	/	3.1	/
COC(=O)c1ccc(C)c(NC(=O)CCCN2C(=O)CN(C)C2=O)c1	/	/	8.2	/
CCOc1ccc2nc3cc(N=Nc4ccc(N)nc4N)ccc3c(N)c2c1	/	/	79.3*	/
Cc1ccnc(NC(=O)C2CC(=O)N(c3ccc4c(c3)OCCO4)C2)c1 (configuration not stated)	/	/	18.0	/
CCCC(=O)N1CCCC1(C)C(=O)Nc1ccc2nc(C)ccc2c1 (configuration not stated)	/	/	15.3	/
O=C(Nc1ccc(Cl)cc1)/C(=C/c1cccc(O)c1)c1nc2ccccc2s1	36.9	1	88.0*	-1.2
COc1cc(C(=O)Nc2ccc3c(c2)OCCO3)ccc1OC(F)F	21.6	0.4	40.4	59.2*
CCCc1cc(C(=O)NC(C)C2CCCO2)cs1 (configuration not stated)	/	/	0.2	/
CC(C)(C)c1ccc(-c2nc3[nH]c(=O)cc(NC(=O)c4ccco4)n3n2)cc1	/	/	62.4*	/

From PubChem BioAssay
